# Measured values published in ChEMBL document CHEMBL1146360, “Benzoic acid and pyridine derivatives as inhibitors of Trypanosoma cruzi trans-sialidase” (Bioorg Med Chem, 2007).
# System: Trypanosoma cruzi
# Assay: Inhibition of Trypanosoma cruzi recombinant Trans-sialidase at 0.5 mM
# Conditions: not given
# How it was run: (§1)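 Recombinant His-tagged TcTS was expressed in E. coli with IPTG induction at 18 °C, then purified by metal-affinity and anion-exchange chromatography. Enzyme (0.33 mg/mL stock) and inhibitor were preincubated 10 min at 25 °C in 20 mM Tris-HCl pH 7.5. The reaction was started with MuNANA (1 mM stock) and methylumbelliferone release read continuously for 10 min at 25 °C (ex 322/em 448 nm). Percentage activity is the mean of ≥3 independent runs. I50 was fitted as V=100%/{1+([I]/I50)^s}.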
row,Structure (SMILES),inhibition
1,NC(N)=Nc1cc(C(=O)O)ccc1NC(=O)Cc1ccccc1,54%

# Target: not listed separately
# Assay: Inhibition of Trypanosoma cruzi recombinant Trans-sialidase
# Conditions: read-out: I50
# How it was run: as §1
row,Structure (SMILES),IC50
1,CC(=O)Nc1ccc(C(=O)O)nc1N,440 µM
2,NCC(=O)Nc1cc(C(=O)O)ccc1SCc1ccccc1,1000 µM
3,CNC(=O)c1ccc(C(=O)O)cc1NC(=N)N,760 µM
4,CC(=O)Nc1ccc(C(=O)O)cc1CO,540 µM
5,Nc1cc(C(=O)O)ccc1NC(=O)Cc1ccccc1,1200 µM
6,Nc1cc(C(=O)O)ccc1SCc1ccccc1,700 µM
7,CC(=O)Nc1cc(C(=O)O)ccc1N1CCOCC1,580 µM
8,Nc1cc(C(=O)O)ccc1NCc1cccnc1,740 µM
9,CC(=S)Nc1ccc(C(=O)O)nc1,540 µM

# System: Trypanosoma cruzi
# Conditions: at 1 mM
row,Structure (SMILES),inhibition
1,CS(=O)(=O)Nc1ccc(C(=O)O)nc1,25%
2,N=C(N)Nc1cc(/C=N/O)cc(C(=O)O)c1,35%
3,CC(=O)Nc1ccc(C(=O)O)cc1CC(O)CO (stereo in doubt; 32),0%
4,CC(=O)Nc1ccc(C(=O)O)cc1CCO,16%
5,NC(N)=Nc1cc(C(=O)O)cc(CCO)c1N,0%
6,CS(=O)(=O)Nc1c(CO)cc(C(=O)O)cc1N=C(N)N,11%
7,CC(=O)Nc1cnc(C(=O)O)cc1N,14%
8,CC(=O)Nc1ccc(C(=O)O)cc1CC(N)=O,0%
9,CC(=O)Nc1c(CCO)cc(C(=O)O)cc1N=C(N)N,0%
10,O=C(CN1CCOCC1)Nc1ccc(C(=O)O)cc1,0%
11,CS(=O)(=O)Nc1ccc(C(=O)O)cc1C(O)CN (stereo unspecified),17%
12,NC(N)=Nc1cc(C(=O)O)ccc1NCc1ccccc1,9%
13,CC(=O)Nc1ccc(C(=O)O)cc1,0%
14,CS(=O)(=O)Nc1c(/C=N/O)cc(C(=O)O)cc1N=C(N)N,46%
15,CC(=O)Nc1ccc(C(=O)O)nc1,22%
16,C[S+]([O-])Nc1ccc(C(=O)O)cc1N=C(N)N (stereo unspecified),29%
17,CC(=O)Nc1ccc(C(=O)O)cc1/C=N/O,24%
18,CC(=O)Nc1ccc(C(=O)O)cc1CCN,25%
19,CC(=O)Nc1ccc(C(=O)O)cc1CC(O)CO (stereo in doubt; 31),17%

# System: Trypanosoma cruzi
# Assay: Inhibition of Trypanosoma cruzi recombinant Trans-sialidase at 0.4 mM
# Conditions: not given
# How it was run: as §1
row,Structure (SMILES),inhibition
1,NC(N)=Nc1cc(C(=O)O)ccc1SCc1ccccc1,43%

# System: Trypanosoma cruzi
# Assay: Apparent activation of Trypanosoma cruzi recombinant Trans-sialidase
# Conditions: concentration not given here
# How it was run: as §1
row,Structure (SMILES),inhibition
1,N=C(N)Nc1cc(CCN)cc(C(=O)O)c1,-19%
